From ChEMBL document CHEMBL1914360, “Synthesis and anticancer activity of 5'-chloromethylphosphonates of 3'-azido-3'-deoxythymidine (AZT)” (Bioorg Med Chem, 2011)
Values after ≈ are worked out from the molar mass of the structure shown.

Legend:
KB = experiment: Cytotoxicity against human KB cells assessed as cell survival after 72 hrs by sulforhodamine B colorimetric assay; assay type: functional, cell-based
Method in brief: (§1)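 SRB protein-stain assay: KB cells grown in RPMI 1640 and MCF-7 in DMEM, each with 10% FBS, 1% L-glutamine and 1% penicillin/streptomycin, at 37 °C. About 10,000 cells per well were left 24 h, then exposed 72 h to six concentrations ([…]), with DMSO ≤0.1%. Cells were TCA-fixed 1 h at 4 °C and stained 30 min at RT. OD was read at 490 nm, survival taken as % of untreated control, and each experiment run three times.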

MCF7 = experiment: Cytotoxicity against human MCF7 cells assessed as cell survival after 72 hrs by sulforhodamine B colorimetric assay; assay type: functional, cell-based; conditions: MCF7, 72 h; method in brief: as §1
Caco-2 = experiment: Cytotoxicity against human Caco2 cells at 100 uM; assay type: cell-based; conditions: caco-2, 100 µM
Method in brief: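 Caco-2 monolayers were exposed for 2 h to compound at 100 µM in transport medium (HBSS with 10 mM HEPES, pH 7.4). This served as a pre-check before transport studies. Monolayer integrity was checked by TEER before and after the experiments.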

[1] = Apparent permeability from basolateral to apical side of the human Caco2 cells at 100 uM after 30 mins by HPLC method; assay type: ADME, cell-based; conditions: Caco-2
Method in brief: (§2)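 Caco-2 monolayers grown on polycarbonate membranes (0.4 µm pores) and used 21 days post-seeding; only monolayers with TEER above 800 Ω·cm² were used. Cells washed and pre-incubated 30 min at 37 °C. Compound at 100 µM in HBSS with 10 mM HEPES, pH 7.4, added to the donor side; shaken at 37 °C. Acceptor sampled every 15 min and analysed by HPLC. Papp reported as mean ± SD, n = 3.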

[2] = Apparent permeability from apical to basolateral side of the human Caco2 cells at 100 uM after 30 mins by HPLC method; assay type: ADME, cell-based; conditions: Caco-2; method in brief: as §2
[3] = Oral bioavailability in human; assay type: ADME, organism-based; conditions: in vivo

Compound	IC50 (KB) [µg/mL]	IC50 (MCF7) [µg/mL]	Activity (Caco-2)	Papp B→A at 0.5 h, 100 µM [1] [×10⁻⁶ cm/s]	Papp A→B at 0.5 h, 100 µM [2] [×10⁻⁶ cm/s]	bioavailability [3] [%]
Nc1ccn([C@@H]2O[C@H](CO)[C@@H](O)[C@@H]2O)c(=O)n1 [CYTARABINE]	0.99 (≈ 4.07 µM)	0.93 (≈ 3.82 µM)	–	–	–	–
CNP(=O)(CCl)OC[C@H]1O[C@@H](n2cc(C)c(=O)[nH]c2=O)C[C@@H]1N=[N+]=[N-] (some centres not stated)	52 (≈ 132 µM)	63.2 (≈ 161 µM)	–	–	–	–
CCCNP(=O)(CCl)OC[C@H]1O[C@@H](n2cc(C)c(=O)[nH]c2=O)C[C@@H]1N=[N+]=[N-] (some centres not stated)	5.8 (≈ 13.8 µM)	3.7 (≈ 8.79 µM)	Non-toxic	16.1	3.22	–
Cc1cn([C@H]2C[C@H](N=[N+]=[N-])[C@@H](COP(=O)(CCl)NCCc3ccccc3)O2)c(=O)[nH]c1=O (some centres not stated)	> 100	> 100	–	–	–	–
Cc1cn([C@H]2C[C@H](N=[N+]=[N-])[C@@H](COP(=O)(CCl)N(C)C)O2)c(=O)[nH]c1=O (some centres not stated)	65 (≈ 160 µM)	22.8 (≈ 56.1 µM)	–	–	–	–
C=CCNP(=O)(CCl)OC[C@H]1O[C@@H](n2cc(C)c(=O)[nH]c2=O)C[C@@H]1N=[N+]=[N-] (some centres not stated)	47 (≈ 112 µM)	34 (≈ 81.2 µM)	–	–	–	–
CCN(CC)P(=O)(CCl)OC[C@H]1O[C@@H](n2cc(C)c(=O)[nH]c2=O)C[C@@H]1N=[N+]=[N-] (some centres not stated)	85 (≈ 195 µM)	67 (≈ 154 µM)	–	–	–	–
CCNP(=O)(CCl)OC[C@H]1O[C@@H](n2cc(C)c(=O)[nH]c2=O)C[C@@H]1N=[N+]=[N-] (some centres not stated)	> 100	> 100	–	–	–	–
CCCCNP(=O)(CCl)OC[C@H]1O[C@@H](n2cc(C)c(=O)[nH]c2=O)C[C@@H]1N=[N+]=[N-] (some centres not stated)	77 (≈ 177 µM)	82 (≈ 189 µM)	–	–	–	–
Cc1cn([C@H]2C[C@H](N=[N+]=[N-])[C@@H](COP(=O)(CCl)NC(C)C)O2)c(=O)[nH]c1=O (some centres not stated)	12.1 (≈ 28.8 µM)	12.8 (≈ 30.4 µM)	Non-toxic	18	3.36	–
Cc1cn([C@H]2C[C@H](N=[N+]=[N-])[C@@H](COP(=O)(CCl)NCCc3c[nH]c4ccccc34)O2)c(=O)[nH]c1=O (some centres not stated)	80 (≈ 153 µM)	> 100	–	–	–	–
Cc1cn([C@H]2C[C@H](N=[N+]=[N-])[C@@H](CO)O2)c(=O)[nH]c1=O [ZIDOVUDINE]	3.12 (≈ 11.7 µM)	2.6 (≈ 9.73 µM)	–	–	2.85	63
